Screening results from PubChem BioAssay.
HTR1A agonist = human 5-HT1a receptor agonists, primary screen, cell-based, CHO, Ga15 NFAT-bla reporter. CHO 5-HT1a Ga15 NFAT-bla reporter, FRET ratio; 0% basal, 100% maximal reference agonist. activation, % at 10 µM. actives 0.56% (n = 65,000);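 active = activation above the screen-wide mean activation plus 3 SD, cut at about 19% in these data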;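 also: 0% = DMSO wells and 100% = 5-CT at EC100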
S1P3 agonist = human S1P3 receptor agonists, primary screen, cell-based, primary and confirmation, NFAT-BLA reporter | Sphingosine 1-phosphate receptor 3 (Homo sapiens), Q99500 | S1P3 NFAT-BLA reporter cells, agonism, FRET ratio; relative to 1 µM S1P, basal subtracted | activation, % at 4.5 µM | actives 0.1% (n = 60,000) | AID 373, 2006;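 active = activation above the screen-wide mean plus 3 SD, cut at about 4.5% in these data, passing the limit was not always enough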
Target sequence (Q99500 whole entry, looked up): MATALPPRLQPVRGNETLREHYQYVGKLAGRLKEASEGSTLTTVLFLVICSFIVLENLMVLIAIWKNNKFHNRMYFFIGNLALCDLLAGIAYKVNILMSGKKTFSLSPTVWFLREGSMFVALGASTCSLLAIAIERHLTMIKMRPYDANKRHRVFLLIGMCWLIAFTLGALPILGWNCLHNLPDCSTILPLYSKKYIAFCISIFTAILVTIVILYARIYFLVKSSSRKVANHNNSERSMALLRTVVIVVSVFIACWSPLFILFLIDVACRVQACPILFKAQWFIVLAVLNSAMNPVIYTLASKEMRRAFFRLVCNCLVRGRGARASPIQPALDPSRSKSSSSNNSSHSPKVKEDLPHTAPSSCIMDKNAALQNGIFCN
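Assay system: CHO cells stably expressing human S1P3, Gα16 and NFAT-β-lactamase reporter. Timing: overnight plating, 4 h compound 37 °C, 2 h substrate RT. Signal: β-lactamase FRET emission ratio 460/535 nm. Measure: percent activation versus median 1 µM S1P response, basal-subtracted, per plate. Repeats: primary screen single test, confirmation screen in triplicate.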
S1P1 ag pot = S1P1 agonists and agonism potentiators, primary screen, cell-based, primary and confirmation screens, CRE-bla reporter. Sphingosine 1-phosphate receptor 1 (Homo sapiens), P21453. S1P1 CRE-bla cells, forskolin, beta-lactamase FRET, potentiator mode; S1P1 agonist co-added at EC20, 2 nM; 100% = saturating reference agonist, 0% = basal. AID 449, 2006. activation, % at 9.5 µM. actives 0.57% (n = 56,000);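 active = activation above a cutoff set at the mean activation of all tested compounds plus 3 SD, cut at about 54% in these data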;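 also: forskolin at 4 µM as EC80 and the EC20 agonist is SEW2871; 100% = SEW2871 at its EC100 plus forskolin at EC80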
5HT1a antag = human 5-HT1a receptor antagonists, primary screen, cell-based, CHO, Ga15 NFAT-bla reporter; 5-hydroxytryptamine receptor 1A (Homo sapiens), P08908; CHO 5-HT1a Ga15 NFAT-bla reporter, antagonist mode; inhibition, % at 10 µM; actives 0.68% (n = 62,000);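 active = inhibition above the mean of all tested compounds plus 3 SD, cut at about 43% in these data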;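 also: receptor stimulated by 5-CT agonist at 100 nM near EC80; beta-lactamase reporter measured by ratiometric fluorescence of a cleavable substrate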
HTR1E agonist = 5-HT1E receptor agonists, primary screen, cell-based, HTS | 5-hydroxytryptamine receptor 1E (Homo sapiens), P28566 | CHO 5-HT1E Ga15 NFAT-bla reporter, FRET; 0% DMSO wells, 100% control agonist wells | activation, % at 6 µM | actives 0.69% (n = 65,000) | AID 574, 2007;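 active = activation above a set limit, the screen-wide mean activation plus 3 SD, cut at about 8.5% in these data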;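 also: 100% = positive control agonist at 1 µM giving full maximal response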
5HT1E antag = 5-HT1E receptor antagonists, primary screen, cell-based, HTS. AID 571, 2007. 5-hydroxytryptamine receptor 1E (Homo sapiens), P28566. CHO 5-HT1E Ga15 NFAT-bla reporter, FRET, antagonist. actives 0.99% (n = 65,000). inhibition, % at 6 µM;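 active = inhibition above a set limit, the mean inhibition across every tested compound plus 3 SD, cut at about 29% in these data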;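 also: signal is the 460 over 535 nm emission ratio of beta-lactamase substrate; 0% = agonist plus DMSO wells and 100% = wells without agonist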
* = called active by the depositor; / = no result given. Shown are actives, neighbours in structure and some others; about 3% of the full set was active somewhere.

SMILES	HTR1A agonist	S1P3 agonist	S1P1 ag pot	5HT1a antag	HTR1E agonist	5HT1E antag
CCn1c2ccccc2c2nnc(SCC(=O)c3ccccc3)nc21	3	0	-70	-13	-1	31*
CCNc1nc(SC(C)C(=O)OC)nc(N2CCOCC2)n1 (configuration not stated)	2	/	/	-2	1	5
CCC(C)(C)n1nnnc1C(c1ccc(O)c(OC)c1)N1CCN(c2nc3ccccc3s2)CC1 (configuration not stated)	0	-1	5	26	25*	5
CC1=C(C(=O)Nc2ccccc2)C(c2ccc(C)o2)n2c(s/c(=C\c3ccco3)c2=O)=N1 (configuration not stated)	0	-1	7	28	0	42*
COCCOC(=O)c1[nH]c2c(c1C)C(=O)CC(c1ccccc1)C2 (configuration not stated)	1	/	/	36	-1	67*
COCCNC(=O)CN(C(=O)Cn1nnc2ccccc21)c1ccccc1	-3	-1	5	7	-1	9
CCN1CCN(C(c2cccs2)C(C)NS(=O)(=O)c2ccc(Br)cc2)CC1 (configuration not stated)	2	/	/	-4	0	10
CCOC(=O)N1CCN(C(=O)C2COc3ccccc3O2)CC1 (configuration not stated)	-1	/	/	-2	3	-2
CCc1nnc(NS(=O)(=O)c2ccc(N3C(=O)C4CC=C(Cl)CC4C3=O)cc2)s1 (configuration not stated)	-3	0	/	3	-1	-15
CSc1oc(-c2ccccc2)nc1S(=O)(=O)c1ccc(C)cc1	-1	-2	-27	20	-2	6
CCOC(=O)c1ccc2nc(NC(=O)c3ccco3)sc2c1	2	0	63*	-4	0	3
N=c1n(CCN2CCCCC2)c2ccccc2n1CC(O)c1cccc(Br)c1 (configuration not stated)	-5	-1	-1	54*	0	-1
N#Cc1cc2c(=O)n3ccccc3nc2n(CCN2CCOCC2)c1=O	4	0	-36	-5	28*	-5
Cc1c(/C=N/n2cnnc2)c2ccccc2n1C	1	-1	/	7	0	0
Cc1cccc2cc3c(nc12)SC(=NCC1CCCO1)N(Cc1ccco1)C3 (configuration not stated)	-3	0	-4	57*	1	32*
CCCC(=O)NC(c1ccco1)c1cc(Cl)c2cccnc2c1O (configuration not stated)	-5	-2	28	29	-1	5
COc1ccccc1N1CCN(C(=O)CSc2nc(-c3ccccc3)cc(=O)[nH]2)CC1	9	0	3	-2	15*	-11
c1ccc(CSCc2cn3ccsc3n2)cc1	-3	-1	4	-3	0	-11
COc1ccccc1N1CCN(C(=O)CSc2nc3ncnc(N)c3[nH]2)CC1	1	-1	/	-8	3	1
CC(C)CCOc1ccc(C(=O)CCNC(C)C(=O)O)cc1 (configuration not stated)	0	1	-18	1	0	-8
C/C=C/c1ccc(OCCSc2nc(C)cc(=O)[nH]2)c(OC)c1	1	0	/	-10	0	-2
COC(=O)/C(=C1/Oc2cc(C)oc(=O)c2S1)C(F)(F)F	-1	-9	48	/	0	78*
CC1CCCCC1n1c(=S)[nH]c2ccccc2c1=O (configuration not stated)	2	/	/	-8	11*	5
O=S(=O)(c1ccc2oc3ccc(S(=O)(=O)N4CCCC4)cc3c2c1)N1CCCC1	-2	0	-5	-6	0	-6
Cn1c2ccc(Cl)cc2c2nc3ccccc3nc21	2	1	-104	10	0	37*
SMILES	HTR1A agonist	S1P3 agonist	S1P1 ag pot	5HT1a antag	HTR1E agonist	5HT1E antag
CCCSC1=C(C#N)C(c2ccc(OC)cc2)C2=C(CC(C)(C)CC2=O)N1 (configuration not stated)	-1	0	-4	/	1	50*
Cc1ccc(-n2nnnc2SCCNS(=O)(=O)c2ccccc2)cc1C	-1	-1	10	-6	0	-8
Cc1nnc(SCC(=O)n2c3c(c4ccccc42)CCCC3)s1	3	-1	/	-10	1	4
COc1ccc(N2CCN(c3nc(NCCc4ccc(OC)c(OC)c4)nc(OC)n3)CC2)cc1	5	-2	-23	46*	0	21
O=C(NC1CCCC1)C(c1ccco1)N(Cc1ccccc1)C(=O)c1csnn1 (configuration not stated)	-2	0	-2	13	0	8
Cn1c(N2CCOCC2)nc(-c2ccccc2)c1-c1ccccc1	2	1	5	0	20*	-6
CCN(CC)S(=O)(=O)c1ccc2[nH]cc(C(=O)NCCC3=CCCCC3)c(=O)c2c1	1	/	/	14	0	6
N#Cc1nc(COc2ccc(F)cc2)oc1N1CCC(Cc2ccccc2)CC1	-4	-1	10	56*	-1	1
CCCn1c(=O)c2ccccc2n2c(SCc3c(C(=O)OCC)oc4ccccc34)nnc12	-2	13*	-48	24	0	1
N=c1c(C(=O)NCc2ccc(F)cc2)cc2c(=O)n3ccccc3nc2n1CC1CCCO1 (configuration not stated)	30*	6	-176	-19	9.1*	-15
CCCCCOC(=O)NCC(O)c1ccccc1 (configuration not stated)	1	-1	-38	-4	-1	-3
Cc1ccc(-c2noc(CN(C(=O)C34CC5CC(CC(C5)C3)C4)C(C)C)n2)cc1	-2	0	1	6	0	4
CCCc1[nH]nc2c1C(c1ccc(O)cc1OCC)C(C#N)=C(N)O2 (configuration not stated)	-1	-1	-18	1	0	-3
CCN1C(=O)C(C)S/C1=N\S(=O)(=O)c1ccc(Cl)s1 (configuration not stated)	-1	-2	14	7	-1	0
CCn1c(SCC(=O)NC2CCCCC2)nc2c(c1=O)SC(C)C2 (configuration not stated)	-1	-1	-2	8	-1	-3
Cc1cccc(OCCCCc2c(C)n[nH]c2C)c1C	-3	-2	112*	12	-1	8
CCOc1ccc(C(=O)Nc2ccc(Cl)cn2)cc1Cl	0	-1	73*	10	1	-1
